The values that follow come from ChEMBL document CHEMBL4138188, “Eurycomalactone Inhibits Expression of Endothelial Adhesion Molecules at a Post-Transcriptional Level” (J Nat Prod, 2017).

As a reminder, the IC50 is the midpoint of a concentration-inhibition curve.

Structures are written as SMILES. Active and inactive are the calls of the source. No cut-off for these calls is given here.

For assay [1], the species on record is Homo sapiens. The experiment in a line: Reduction in cyclin D1 level in HUVECtert at 1 uM by Western blot analysis. The settings on record: TDE = time-dependent effect. Format: functional. In outline:
(§1)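 HUVECtert treated with 1 μM cycloheximide, 2 μM agent, vehicle, or left untreated for a time course; cyclin D1 or survivin by Western blot, actin loading control; means ± SD of three blots, one-way ANOVA/Dunnett versus untreated.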
(Immunoblotting shows a protein as a band on a membrane.)

Assay [2] is described as follows: Inhibition of NF-kappaB in HUVECtert assessed as reduction in TNFalpha-induced VCAM-1 expression level pretreated for 30 mins followed by TNFalpha stimulation measured after 18 hrs by flow cytometry. Further details: species or system Homo sapiens. In outline: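 FITC-antibody surface staining, flow cytometry; expression relative to TNFα-stimulated control. Parthenolide 10 μM as positive control; means ± SD, n = 3, one-way ANOVA/Dunnett versus vehicle.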
In general terms: In flow cytometry, cells or beads pass a laser one at a time.

The species entered for assay [3] is Homo sapiens. The experiment in a line: Reduction in survivin level in HUVECtert at 1 uM by Western blot analysis. Format: functional. The settings on record: TDE = time-dependent effect. In outline: as §1
Assay [4] is filed under the species Homo sapiens. Briefly: Reduction in cyclin A level in HUVECtert at 1 uM after 8 hrs by Western blot analysis. Format: functional.
For assay [5], the species on record is Homo sapiens. The experiment in a line: Inhibition of de novo protein synthesis in HUVECtert at 1 to 35 uM after 30 mins by Click-iT OPP/Alexa fluor 488 picolyl azide reagent based flow cytometry. Format: functional. Summed up:
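HUVECtert (1 × 10^6 cells in tubes) exposed 30 min to agent (2 or 5 μM; cycloheximide 1−35 μM) or vehicle, then 20 μM OPP 30 min; fixed, permeabilised, Alexa 488 click-labelled in Tris buffer pH 7.4; FL-1 flow cytometry relative to control; n = 3, one-way ANOVA/Dunnett.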

The species named for assay [6] is Homo sapiens. The experiment in a line: Inhibition of NF-kappaB in HUVECtert assessed as reduction in TNFalpha-induced ICAM-1 mRNA expression level at 35 uM pretreated for 30 mins followed by TNFalpha stimulation measured after 4 hrs by qRT-PCR analysis. For orientation: In qPCR the cycle at which signal appears reflects the starting amount.
Assay [7] is filed under the species Homo sapiens. The experiment in a line: Reduction in p53 level in HUVECtert at 1 uM after 8 hrs by Western blot analysis. Format: functional.
The species entered for assay [8] is Homo sapiens. Briefly: Inhibition of NF-kappaB in HUVECtert assessed as reduction in TNFalpha-induced VCAM-1 mRNA expression level at 35 uM pretreated for 30 mins followed by TNFalpha stimulation measured after 4 hrs by qRT-PCR analysis.
The species named for assay [9] is Homo sapiens. The experiment in a line: Inhibition of NF-kappaB in HUVECtert assessed as reduction in cyclin D1 mRNA expression level at 1 uM measured up to 240 mins by qRT-PCR analysis. Summed up:
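HUVECtert incubated without TNFα with 2 μM agent, 1 μM cycloheximide or 0.1% DMSO for 0.5−4 h; cyclin D1 mRNA by qRT-PCR, 2−ΔΔCt analysis.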

The species named for assay [10] is Homo sapiens. Briefly: Inhibition of NF-kappaB in HUVECtert assessed as reduction in TNFalpha-induced E-selectin mRNA expression level at 35 uM pretreated for 30 mins followed by TNFalpha stimulation measured after 2 hrs by qRT-PCR analysis.
For assay [11], the species on record is Homo sapiens. The experiment in a line: Inhibition of de novo protein synthesis in HUVECtert at 1 to 35 uM after 30 mins by Click-iT OPP/Alexa fluor 488 picolyl azide reagent based confocal fluorescence microscopy. Format: functional. Summed up:
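Cells on gelatin coverslips (24 h) exposed 30 min to agent (2 or 5 μM; cycloheximide 1, 3.5, 35 μM) or 0.1% DMSO, then 20 μM OPP for 30 min; formaldehyde fixation, Triton permeabilisation, Alexa 488 picolyl azide click reaction 30 min, nuclear counterstain; confocal imaging at 10×, constant gain and exposure.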

Assay [12] is filed under the species Homo sapiens. Briefly: Inhibition of NF-kappaB in HUVECtert assessed as reduction in TNFalpha-induced VCAM-1 mRNA expression level at 10 uM pretreated for 30 mins followed by TNFalpha stimulation measured after 4 hrs by qRT-PCR analysis. Summed up: (§2)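 HUVECtert (immortalised HUVEC, used to passage 15), 0.5 × 10^6 cells grown 48 h on gelatin-coated dishes. Preincubated 30 min with compound or 0.1% DMSO vehicle, then TNFα 10 ng/mL for 2 h (E-selectin) or 4 h (VCAM-1, ICAM-1). After RNA isolation and cDNA synthesis, mRNA was quantified by qRT-PCR using the 2−ΔΔCt method. Means ± SD, n = 3.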

Assay [13] is filed under the species Homo sapiens. The experiment in a line: Inhibition of NF-kappaB in HUVECtert assessed as reduction in TNFalpha-induced E-selectin mRNA expression level at 10 uM pretreated for 30 mins followed by TNFalpha stimulation measured after 2 hrs by qRT-PCR analysis. In outline: as §2
Assay [14] is filed under the species Homo sapiens. Briefly: Inhibition of NF-kappaB in HUVECtert assessed as reduction in TNFalpha-induced ICAM-1 mRNA expression level at 10 uM pretreated for 30 mins followed by TNFalpha stimulation measured after 4 hrs by qRT-PCR analysis. In outline:
as §2

Regarding `C[C@@H]1C[C@@H]([C@H](O)CC2CC(=O)NC(=O)C2)C(=O)[C@@H](C)C1` [CYCLOHEXIMIDE], the Activity entry in the assay listed under Homo sapiens [1] and in the assay listed under Homo sapiens [3] was “Tde” each time. In addition, the IC50 in assay [2] came out at 300 nM. Also, the result in the assay filed under Homo sapiens [4] and in the assay listed under Homo sapiens [7] was inactive. Moreover, the inhibition result in the assay filed under Homo sapiens [5], in the assay filed under Homo sapiens [8] and in the assay listed under Homo sapiens [11] was “Active” throughout. For the same molecule, the inhibition entry in the assay filed under Homo sapiens [6], in the assay listed under Homo sapiens [9] and in the assay filed under Homo sapiens [10] was “inactive” in each case.

Consider `C=C1C(=O)O[C@@H]2C3O[C@]3(C)CC/C=C(\C)CC[C@@H]12` (some centres undefined), for which the inhibition entry in the assay filed under Homo sapiens [12], in the assay listed under Homo sapiens [13] and in the assay listed under Homo sapiens [14] was “Active” in each case.
